Test results from ChEMBL document CHEMBL1157701, “Inhibition of IkB kinase and NF-kappaB by a novel synthetic compound SK 2009” (Bioorg Med Chem, 2010).
Active and inactive are the calls of the source. The calls are words filed in the database; no cut-off is given here.

What was measured:
KBM5 [1] = test: Inhibition of TNF-alpha-induced NF-kappaB activation in human KBM5 cells at 100 uM treated for 12 hrs before TNFalpha challenge measured after 30 mins by EMSA relative to control; format: cell-based
Procedure, shortened: (§1)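 KBM-5 cells (1×10^6/mL) preincubated with compound for 12 h, then stimulated with 0.1 nM TNFα for 30 min. Nuclear extracts (15 μg protein) incubated with 16 fmol 32P-end-labeled 45-mer HIV LTR NF-κB oligonucleotide for 30 min at 37°C and resolved by EMSA. DMSO stock diluted in culture medium.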

[2] = Cytotoxicity against human KBM5 cells assessed as cell viability at 100 uM by trypan blue assay; format: cell-based; details: read-out: Activity
KBM5 [3] = test: Inhibition of TNF-alpha-induced NF-kappaB activation in human KBM5 cells at 100 uM treated for 12 hrs before TNFalpha challenge measured after 30 mins by EMSA; format: cell-based; procedure, shortened: as §1
KBM5 [4] = test: Cytotoxicity against human KBM5 cells at 10 uM after 72 hrs by MTT assay; format: functional, cell-based
Procedure, shortened: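 MTT viability: KBM-5 cells (5000 per well) in triplicate with or without compound for 72 h at 37 °C. MTT (5 mg/ml in PBS) added for 2 h at 37 °C. Extraction buffer (20% SDS, 50% dimethylformamide) added overnight at 37 °C, then OD read at 570 nm.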

KBM5 [5] = test: Inhibition of TNF-alpha-induced NF-kappaB activation in human KBM5 cells treated for 12 hrs before TNFalpha challenge measured after 30 mins by EMSA; format: cell-based; procedure, shortened: as §1
KBM5 [6] = test: Inhibition of NF-kappaB activation in human KBM5 cells at 100 uM treated for 12 hrs before TNFalpha challenge by EMSA; format: cell-based; details: TDE = time-dependent effect; procedure, shortened: as §1
KBM5 [7] = test: Inhibition of NF-kappaB activation in human KBM5 cells at 100 uM treated for 12 hrs before TNFalpha challenge measured after 4 hrs by EMSA relative to control; format: cell-based
KBM5 [8] = test: Inhibition of NF-kappaB activation in human KBM5 cells at 100 uM treated for 12 hrs before TNFalpha challenge measured after 6 hrs by EMSA relative to control; format: cell-based
Procedure, shortened: (§2)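 Time course: KBM-5 cells (1×10^6/mL) exposed to 100 μM compound for varying times before 0.1 nM TNF for 30 min. Nuclear extracts (15 μg protein) were probed by EMSA with 16 fmol 32P-labeled HIV LTR κB 45-mer for 30 min at 37°C.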

KBM5 [9] = test: Inhibition of NF-kappaB activation in human KBM5 cells at 100 uM treated for 12 hrs before TNFalpha challenge measured after 8 hrs by EMSA relative to control; format: cell-based; procedure, shortened: as §2
KBM5 [10] = test: Inhibition of NF-kappaB activation in human KBM5 cells at 100 uM treated for 12 hrs before TNFalpha challenge measured after 12 hrs by EMSA relative to control; format: cell-based; procedure, shortened: as §2
[11] = target: Transcription factor p65 (Homo sapiens) (UniProt Q04206); test: Inhibition of nuclear DNA binding to NF-kappaB p65 subunit in TNF-alpha-stimulated human KBM5 cells at 10 uM after 30 mins by EMSA relative to control; format: cell-based
Procedure, shortened: (§3)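 Direct DNA-binding test: nuclear extracts from untreated KBM-5 cells or cells given 0.1 nM TNF for 30 min were incubated for 30 min with compound at various concentrations. Binding to a 32P-labeled HIV LTR κB oligonucleotide was then assessed by EMSA.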

[12] = target: Transcription factor p65 (Homo sapiens) (UniProt Q04206); test: Inhibition of nuclear DNA binding to NF-kappaB p65 subunit in TNF-alpha-stimulated human KBM5 cells at 25 uM after 30 mins by EMSA relative to control; format: cell-based; procedure, shortened: as §3
[13] = target: Transcription factor p65 (Homo sapiens) (UniProt Q04206); test: Inhibition of nuclear DNA binding to NF-kappaB p65 subunit in TNF-alpha-stimulated human KBM5 cells at 50 uM after 30 mins by EMSA relative to control; format: cell-based; procedure, shortened: as §3
[14] = target: Transcription factor p65 (Homo sapiens) (UniProt Q04206); test: Inhibition of nuclear DNA binding to NF-kappaB p65 subunit in TNF-alpha-stimulated human KBM5 cells at 100 uM after 30 mins by EMSA relative to control; format: cell-based; procedure, shortened: as §3
KBM5 [15] = test: Inhibition of TNF-alpha-induced IKK activation in human KBM5 cells at 100 uM treated for 12 hrs before TNFalpha challenge by immunoprecipitation assay; format: cell-based; details: TDE = time-dependent effect
Procedure, shortened: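 KBM-5 cells (5×10^6/mL) preincubated with 100 μM compound for 12 h, then given 1 nM TNF for the indicated times. IKK immunoprecipitated from whole-cell lysates with anti-IKK-α and assayed at 30°C for 30 min: 50 mM HEPES pH 7.4, 20 mM MgCl2, 2 mM DTT, [32P]ATP, unlabeled ATP, 2 μg GST-IκBα(1-54). Phosphorylated substrate shown by SDS-PAGE/phosphorimaging; total IKK-α/β by immunoblot.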

[16] = Inhibition of cyclin D1 protein expression in TNF-alpha-stimulated human KBM5 cells at 100 uM after 6 to 24 hrs by Western blot analysis; format: functional, cell-based
Procedure, shortened: (§4)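 Western blot: KBM-5 lysates (30 μg protein) separated by SDS-PAGE and probed with anti-cyclin D1, Bcl-2 or VEGF (1:1000). HRP secondary (1:3000) applied for 2 h, detection by ECL, bands quantified by densitometry.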

KBM5 [17] = test: Inhibition of Bcl-2 protein expression in TNF-alpha-stimulated human KBM5 cells at 100 uM after 6 to 24 hrs by Western blot analysis; format: functional, cell-based; procedure, shortened: as §4
[18] = Inhibition of VEGF protein expression in TNF-alpha-stimulated human KBM5 cells at 100 uM after 6 to 24 hrs by Western blot analysis; format: functional, cell-based; procedure, shortened: as §4
KBM5 [19] = test: Inhibition of NF-kappaB activation in human KBM5 cells at 5 to 100 uM treated for 12 hrs in absence of TNFalpha by EMSA
KBM5 [20] = test: Intrinsic activity at IKK in TNF-alpha-stimulated human KBM5 cells at 10 to 100 uM added directly to IKK immune complexes in vitro by immunoprecipitation assay

Chain of Transcription factor p65 (Homo sapiens) (Q04206 whole entry): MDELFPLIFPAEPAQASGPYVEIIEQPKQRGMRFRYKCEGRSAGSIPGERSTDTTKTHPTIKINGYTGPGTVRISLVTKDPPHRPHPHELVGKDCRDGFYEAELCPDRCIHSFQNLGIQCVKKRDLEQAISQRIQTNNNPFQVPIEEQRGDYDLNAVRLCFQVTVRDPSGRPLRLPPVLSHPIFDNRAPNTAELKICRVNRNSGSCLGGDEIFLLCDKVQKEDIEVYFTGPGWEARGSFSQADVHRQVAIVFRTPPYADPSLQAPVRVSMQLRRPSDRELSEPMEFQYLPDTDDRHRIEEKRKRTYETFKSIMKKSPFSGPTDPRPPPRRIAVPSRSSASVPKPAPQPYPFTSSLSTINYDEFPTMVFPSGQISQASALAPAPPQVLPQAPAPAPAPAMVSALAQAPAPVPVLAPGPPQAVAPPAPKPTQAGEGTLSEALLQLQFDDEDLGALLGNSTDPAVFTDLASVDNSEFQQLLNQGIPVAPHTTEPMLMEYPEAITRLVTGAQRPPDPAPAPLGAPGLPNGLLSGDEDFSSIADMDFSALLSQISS

Row | Structure (SMILES) | fold change (FC) (KBM5 [1]) | viability at 100 µM [2] [%] | inhibition (KBM5 [3]) [%] | Activity (KBM5 [4]) | also measured
1 | CCCCCCCCCCCCCC[C@H]1COC(=O)C[C@H]1O | 3.6 | 95 | 30 | Active | –
2 | CCCCCCCCCC(=O)N1C(=O)OC[C@@H]1Cc1ccccc1 | 2.4 | 97 | – | Active | –
3 | CCCCCCCC[C@@H]1COC(C)(C)O[C@@H]1CCOCc1ccccc1 | 1.4 | 97 | – | Active | –
4 | CCCCCCC[C@H](CO)[C@H](O)CCOCc1ccccc1 | 4.5 | 98 | 100 | Active | inhibition (KBM5 [5]): Dose-dependent effect; inhibition (KBM5 [6]): tde; fold change (FC) (KBM5 [7]): 4.2; fold change (FC) (KBM5 [8]): 3.1; fold change (FC) (KBM5 [9]): 2.5; fold change (FC) (KBM5 [10]): 1; fold change (FC) [11]: 3.8; fold change (FC) [12]: 3.9; fold change (FC) [13]: 3.8; fold change (FC) [14]: 3.9; inhibition (KBM5 [15]): tde; inhibition [16]: Active; inhibition (KBM5 [17]): Active; inhibition [18]: Active; inhibition (KBM5 [19]): inactive; Activity (KBM5 [20]): inactive
5 | CCCCCCCC[C@H](C(=O)N1C(=O)OC[C@@H]1Cc1ccccc1)[C@H](O)CCOCc1ccccc1 | 1.3 | 98 | – | Active | –
6 | CCCCCCCC[C@H](CO)[C@H](O)CCOCc1ccccc1 | 1.1 | 97 | – | Active | –
